18 compounds from ChEMBL document CHEMBL1177857, “Functionalized aurones as inducers of NAD(P)H:quinone oxidoreductase 1 that activate AhR/XRE and Nrf2/ARE signaling pathways: synthesis, evaluation and SAR” (Eur J Med Chem, 2010) can be followed below.

System in the first data set: not listed separately
Nature of the data set: Induction of NQO1 activity in mouse Hepa-1c1c7 cells at 25 uM after 48 hrs relative to control.
Conditions: not given
Regarding `COc1cc(OC)c2c(c1)O/C(=C\c1cccnc1)C2=O`, the fold change (FC) was found to be 1.9.
Same read-out and setting: the value for `O=C1Oc2ccc(O)cc2/C1=C/c1ccccc1F` was 1.34; that for `O=C1/C(=C/c2ccccc2Cl)Oc2cc(O)ccc21` was 1.3.
On the same count and under the same terms, the same measure for `O=C1Oc2ccc(O)cc2/C1=C/c1ccccc1Cl`: 1.3; for `N#Cc1ccc(/C=C2\Oc3cc(O)cc(O)c3C2=O)cc1`: 1.35.
`COc1cc(OC)c2c(c1)O/C(=C\c1ccc(C#N)cc1)C2=O` showed a fold change (FC) of 1.37.
As for `COc1cc(OC)c2c(c1)O/C(=C\c1ccc(C)cc1)C2=O`, the fold change (FC) was 1.34.

System in a further data set: not listed separately
Nature of the data set: Induction of NQO1 activity in mouse Hepa-1c1c7 cells at 5 uM after 48 hrs relative to control.
Conditions: not given
In turn, `O=C1/C(=C/c2cccc(Cl)c2)Oc2ccc(O)cc21` returned a fold change (FC) of 4.68.
As for `COc1cc(OC)c2c(c1)OC(=O)/C2=C\c1ccccc1Cl`, the fold change (FC) was determined as 2.12.
On to `COc1cc(OC)c2c(c1)O/C(=C\c1ccccn1)C2=O`, for which the fold change (FC) worked out at 2.26.
Still for that read-out and setting: the same measure for `O=C1Oc2ccc(O)cc2/C1=C/c1ccccc1O`: 2.43; for `O=C1/C(=C/c2cccc(Cl)c2)Oc2cc(O)ccc21`: 2.85; for `O=C1/C(=C/c2ccccc2F)Oc2cc(O)cc(O)c21`: 2.2.
The same measure, in the same setting: the same measure for `O=C1/C(=C/c2ccccc2Cl)Oc2cc(O)cc(O)c21`: 2.64.
Compound `COc1cc(OC)c2c(c1)O/C(=C\c1cccc(O)c1O)C2=O` came in with a fold change (FC) of 2.53.
Still for that read-out and setting: the value for `COc1cc(OC)c2c(c1)O/C(=C\c1cccnc1)C2=O` was 1.8; that for `O=C1Oc2ccc(O)cc2/C1=C/c1ccccc1F` was 1.05; that for `O=C1/C(=C/c2ccccc2Cl)Oc2cc(O)ccc21` was 1.02.
Still for that read-out and setting: the same measure for `O=C1Oc2ccc(O)cc2/C1=C/c1ccccc1Cl`: 1.02; for `N#Cc1ccc(/C=C2\Oc3cc(O)cc(O)c3C2=O)cc1`: 1.14; for `O=C1/C(=C/c2ccccc2O)Oc2ccc(O)cc21`: 2.65.
Same read-out and setting: the value for `O=C1Oc2ccc(O)cc2/C1=C/c1ccc(Cl)cc1` was 2.49.
Regarding `COc1cc(OC)c2c(c1)O/C(=C\c1ccc(C#N)cc1)C2=O`, the fold change (FC) is 1.36.
For `COc1cc(OC)c2c(c1)O/C(=C\c1ccc(C)cc1)C2=O`, the fold change (FC) worked out at 1.34.
Turning to `COc1cccc(/C=C2\Oc3cc(O)cc(O)c3C2=O)c1`, the fold change (FC) worked out at 2.15.

System in a further data set: not listed separately
Briefly: Cytotoxicity against mouse Hepa-1c1c7 cells assessed as cell survival at 25 uM after 48 hrs by MTT assay. The format is cell-based. As to conditions: read-out: Activity. Put shortly:
(§1)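 MTT (0.5 mg/ml) added for 3 h at 37 °C, formazan dissolved in DMSO and read at 590 nm. Survival (%) = (A treated − A blank)/(A untreated − A blank) × 100.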
For orientation: Tetrazolium assays rely on reduction of a dye to a coloured formazan, in cell work by metabolically active cells.
With `O=C1/C(=C/c2cccc(Cl)c2)Oc2cc(O)ccc21`, the viability at 48 h, 25 µM was 98%.
The same measure, in the same setting: the same measure for `O=C1/C(=C/c2ccccc2F)Oc2cc(O)cc(O)c21`: 96%; for `COc1cc(OC)c2c(c1)O/C(=C\c1cccnc1)C2=O`: 98%.
Same read-out and setting: the same measure for `O=C1Oc2ccc(O)cc2/C1=C/c1ccccc1F`: 114%.
The same measure, in the same setting: the value for `O=C1/C(=C/c2ccccc2Cl)Oc2cc(O)ccc21` was 117%.
For the compound `O=C1Oc2ccc(O)cc2/C1=C/c1ccccc1Cl`, the viability at 48 h, 25 µM came out at 87%.
Same read-out and setting: the same measure for `N#Cc1ccc(/C=C2\Oc3cc(O)cc(O)c3C2=O)cc1`: 102%; for `O=C1/C(=C/c2ccccc2O)Oc2ccc(O)cc21`: 104%; for `COc1cc(OC)c2c(c1)O/C(=C\c1ccc(C#N)cc1)C2=O`: 95%.
Same read-out and setting: the value for `COc1cc(OC)c2c(c1)O/C(=C\c1ccc(C)cc1)C2=O` was 93%.

A further data set concerns the target T1, CYP1A1 (Mus musculus, UniProt P30561).
T1 sequence (P30561 whole entry): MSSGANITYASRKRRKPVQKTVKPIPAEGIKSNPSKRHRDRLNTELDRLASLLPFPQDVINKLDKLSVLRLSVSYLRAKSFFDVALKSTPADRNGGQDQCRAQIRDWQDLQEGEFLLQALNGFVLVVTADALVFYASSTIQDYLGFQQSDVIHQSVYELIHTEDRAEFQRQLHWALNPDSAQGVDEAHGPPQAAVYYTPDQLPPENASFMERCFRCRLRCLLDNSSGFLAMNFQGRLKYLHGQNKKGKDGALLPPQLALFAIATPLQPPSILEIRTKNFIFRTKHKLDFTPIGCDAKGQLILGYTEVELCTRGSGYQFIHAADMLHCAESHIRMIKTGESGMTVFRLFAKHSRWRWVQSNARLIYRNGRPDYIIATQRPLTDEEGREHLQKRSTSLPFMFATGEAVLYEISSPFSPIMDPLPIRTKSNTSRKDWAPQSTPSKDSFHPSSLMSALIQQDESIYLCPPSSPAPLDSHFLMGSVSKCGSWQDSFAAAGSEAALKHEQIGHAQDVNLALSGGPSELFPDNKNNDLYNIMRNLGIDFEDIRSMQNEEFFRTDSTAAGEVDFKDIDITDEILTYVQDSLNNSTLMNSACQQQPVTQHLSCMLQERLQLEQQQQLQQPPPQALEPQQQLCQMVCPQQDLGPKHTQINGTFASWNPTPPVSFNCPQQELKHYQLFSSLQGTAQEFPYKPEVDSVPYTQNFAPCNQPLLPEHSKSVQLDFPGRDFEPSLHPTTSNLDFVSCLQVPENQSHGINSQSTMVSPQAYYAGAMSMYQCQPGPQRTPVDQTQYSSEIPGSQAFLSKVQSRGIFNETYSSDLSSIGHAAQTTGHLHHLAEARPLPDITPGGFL
Nature of the data set: Induction of Ah receptor in mouse Hepa-1c1c7 cells assessed as induction of CYP1A1 activity at 10 uM after 48 hrs by EROD assay relative to control. The format is cell-based. As to conditions: probe ethoxyresorufin (EROD), read-out: FC. The gist of the method: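 Hepa1c1c7 cells at 10⁴/well grown 24 h, then given compound at one fixed concentration for 48 h. After a PBS wash, cells incubated 40 min at 37 °C with 5 µM 7-ethoxyresorufin plus 2 mM salicylamide. Resorufin fluorescence read at ex 530/em 590 nm. Fold induction = (F cells+compound − F blank)/(F control − F blank); mean ± SD, n = 3.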
In the case of `O=C1/C(=C/c2cccc(Cl)c2)Oc2ccc(O)cc21`, the fold induction at 48 h, 10 µM came to 2.95.
Take `COc1cc(OC)c2c(c1)OC(=O)/C2=C\c1ccccc1Cl`: the fold induction at 48 h, 10 µM came out at 0.97.
Regarding `COc1cc(OC)c2c(c1)O/C(=C\c1ccccn1)C2=O`, the fold induction at 48 h, 10 µM turned out to be 0.98.
On the same count and under the same terms, the value for `O=C1Oc2ccc(O)cc2/C1=C/c1ccccc1O` was 1.12.
On the same count and under the same terms, the same measure for `O=C1/C(=C/c2cccc(Cl)c2)Oc2cc(O)ccc21`: 1.05.
On the same count and under the same terms, the same measure for `O=C1/C(=C/c2ccccc2F)Oc2cc(O)cc(O)c21`: 1; for `O=C1/C(=C/c2ccccc2Cl)Oc2cc(O)cc(O)c21`: 1.18; for `COc1cc(OC)c2c(c1)O/C(=C\c1cccc(O)c1O)C2=O`: 0.97.
With `O=C1/C(=C/c2ccccc2O)Oc2ccc(O)cc21`, the fold induction at 48 h, 10 µM stood at 2.01.
Still for that read-out and setting: the value for `O=C1Oc2ccc(O)cc2/C1=C/c1ccc(Cl)cc1` was 1.04; that for `COc1cccc(/C=C2\Oc3cc(O)cc(O)c3C2=O)c1` was 1.13.

System in the next data set: not listed separately
Briefly: Cytotoxicity against mouse Hepa-1c1c7 cells assessed as cell survival at 5 uM after 48 hrs by MTT assay. As to conditions: read-out: Activity. Format: cell-based. The gist of the method:
as §1
For the compound `O=C1/C(=C/c2cccc(Cl)c2)Oc2ccc(O)cc21`, the viability at 48 h, 5 µM is 101%.
Same read-out and setting: the same measure for `COc1cc(OC)c2c(c1)OC(=O)/C2=C\c1ccccc1Cl`: 90%.
`COc1cc(OC)c2c(c1)O/C(=C\c1ccccn1)C2=O`: the viability at 48 h, 5 µM came out at 92%.
Same read-out and setting: the value for `O=C1Oc2ccc(O)cc2/C1=C/c1ccccc1O` was 115%; that for `O=C1/C(=C/c2cccc(Cl)c2)Oc2cc(O)ccc21` was 111%.
On the same count and under the same terms, the value for `O=C1/C(=C/c2ccccc2F)Oc2cc(O)cc(O)c21` was 110%; that for `O=C1/C(=C/c2ccccc2Cl)Oc2cc(O)cc(O)c21` was 101%; that for `COc1cc(OC)c2c(c1)O/C(=C\c1cccc(O)c1O)C2=O` was 88%.
Same read-out and setting: the value for `COc1cc(OC)c2c(c1)O/C(=C\c1cccnc1)C2=O` was 94%; that for `O=C1Oc2ccc(O)cc2/C1=C/c1ccccc1F` was 102%; that for `O=C1/C(=C/c2ccccc2Cl)Oc2cc(O)ccc21` was 120%.
With `O=C1Oc2ccc(O)cc2/C1=C/c1ccccc1Cl`, the viability at 48 h, 5 µM came to 93%.
The same measure, in the same setting: the same measure for `N#Cc1ccc(/C=C2\Oc3cc(O)cc(O)c3C2=O)cc1`: 115%.
Still for that read-out and setting: the value for `O=C1/C(=C/c2ccccc2O)Oc2ccc(O)cc21` was 99%; that for `O=C1Oc2ccc(O)cc2/C1=C/c1ccc(Cl)cc1` was 90%; that for `COc1cc(OC)c2c(c1)O/C(=C\c1ccc(C#N)cc1)C2=O` was 91%.
Consider `COc1cc(OC)c2c(c1)O/C(=C\c1ccc(C)cc1)C2=O`, for which the viability at 48 h, 5 µM was 89%.
The same measure, in the same setting: the same measure for `COc1cccc(/C=C2\Oc3cc(O)cc(O)c3C2=O)c1`: 112%.
